Screens as filed in PubChem.
KCNQ1 inh: inhibitors of human KCNQ1 channel, primary screen, cell-based, thallium flux, high-throughput; AID 2642, 2010; CHO-K1 KCNQ1, FluxOR thallium flux fluorescence; stronger effect = higher value; actives 1.3% (n = 310,000); B-score at 10 µM;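 active = compounds whose thallium flux B-score, printed positive for inhibition, exceeds three library SD while starting fluorescence stays within three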;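 note: channel opened by potassium depolarization with thallium stimulus after 20 min compound exposure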
KCNQ1 pot: potentiators or activators of KCNQ1 channel, primary screen, cell-based, thallium flux, high-throughput. AID 2648, 2010. actives 0.35% (n = 310,000). Potassium voltage-gated channel subfamily KQT member 1 (Homo sapiens), P51787. CHO-K1 KCNQ1, thallium flux FluxOR fluorescence; stronger effect = higher value. B-score at 10 µM;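 active = fluorescence ratio B-score, a plate-corrected score, at least three library SD, with initial intensity B-score within 5 SD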
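Medium – assay buffer, equal DMSO in all wells · Material – CHO-K1 cell line with stable KCNQ1 potassium channel expression · Signal – kinetic FluxOR thallium fluorescence, 10-s 1-Hz baseline, 110-s post-stimulus read · Compound – single concentration per compound, DMSO matched to controls · Schedule – 37 °C overnight plating, 90-min dark dye load, 20-min compound pretreatment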
Cl transport mod: KCC2 cotransporter modulators, thallium flux, primary screen, cell-based, HEK293 KCC2, FluoZin-2 fluorescence, MLSMR | Solute carrier family 12 member 5 (Homo sapiens), Q9H2X9 | KCC2 cells, thallium flux FluoZin-2 fluorescence | B-score of Tl+ flux slope (higher = more flux/activation; lower = inhibition) at 10 µM | actives 2.2% (n = 190,000) | AID 1456, 2008;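 active = thallium flux slope and its plate-corrected score both differing from the plate sample mean at a set confidence after two filtering rounds, in either direction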;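 note: slope of fluorescence scaled to starting intensity during 10 to 20 s after thallium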
KCNK3 inh: human KCNK3 channel inhibitors, primary screen, CHO cells, FluxOR thallium flux, B-score; FluxOR fluorescence; stronger effect = lower value; actives 0.84% (n = 340,000); B-score at 10 µM; Potassium channel subfamily K member 3 (Homo sapiens), O14649;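 active = B-score under library mean minus 4 SD, starting fluorescence ratio at most library mean plus 5 SD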;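 note: more negative B-score means stronger inhibition of thallium flux through KCNK3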
KCNK9 inh: KCNK9 potassium channel inhibitors, primary screen, HEK293 cells, thallium flux | AID 488922, 2010 | Potassium channel subfamily K member 9 (Homo sapiens), Q9NPC2 | B-score at 10 µM | actives 1.2% (n = 310,000) | FluxOR thallium flux fluorescence; stronger effect = lower value;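 active = ratio B-score over 3 SD below the library mean, with starting fluorescence within 5 SD of its mean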;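 note: negative B-score means less thallium flux so channel inhibition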
Target sequence (Q9NPC2 whole entry, looked up): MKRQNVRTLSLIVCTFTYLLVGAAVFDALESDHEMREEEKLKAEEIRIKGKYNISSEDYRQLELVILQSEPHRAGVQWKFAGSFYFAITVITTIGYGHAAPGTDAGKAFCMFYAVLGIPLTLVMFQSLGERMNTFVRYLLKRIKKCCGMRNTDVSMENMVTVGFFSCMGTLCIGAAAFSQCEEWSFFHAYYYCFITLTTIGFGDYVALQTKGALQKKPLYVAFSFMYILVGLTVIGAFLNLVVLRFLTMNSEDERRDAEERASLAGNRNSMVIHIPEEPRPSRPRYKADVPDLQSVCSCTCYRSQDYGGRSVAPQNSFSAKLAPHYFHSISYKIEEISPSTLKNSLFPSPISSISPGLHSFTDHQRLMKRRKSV
hERG rescue: hERG rescue from dofetilide block, primary screen, cell-based, CHO-hERG, FluxOR thallium flux, dofetilide IC70; Voltage-gated inwardly rectifying potassium channel KCNH2 (Homo sapiens), Q12809; dofetilide IC70 present; activation (rescue from dofetilide block), less the hit threshold, % at 10 µM; actives 0.51% (n = 310,000); AID 1511, 2009;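 active = activation above the mean of controls blocked by dofetilide plus 5 SD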;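 note: thallium influx through hERG after potassium depolarization seen as dye fluorescence rise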
KCC2 sec1: KCC2 modulators in sodium-free buffer, confirmation, cell-based, HEK293 KCC2, thallium flux, secondary assay. shares compounds with Cl transport mod. FluoZin2 fluorescence; stronger effect = higher value. normalised thallium flux (F/F0 slope) at 10 µM. actives 15% (n = 3,700). AID 1713, 2009;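 active = thallium flux slope above the same plate's solvent-only control mean plus 3 SD; inconclusive = the two replicate wells disagree; inactive = no significant difference from solvent-only control wells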
KCC2 bumet counter: thallium flux persisting under bumetanide in KCC2 cells, confirmation, counter-screen for KCC2 modulator project, cell-based, HEK293 KCC2, FluoZin2, secondary assay 3. actives 49% (n = 3,700). normalized thallium flux at 10 µM. shares compounds with Cl transport mod. AID 1714, 2009. HEK293-KCC2 + bumetanide/ouabain; stronger effect = higher value;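 active = thallium entry rate above the same plate's blocked-transporter control wells by more than 3 SD; inconclusive = the two repeat wells disagree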;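 note: raw slope of fluorescence over initial fluorescence between 10 and 20 s after thallium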
KCC2 secondary2: KCC2 modulators without ouabain present, confirmation, cell-based, HEK293 KCC2, thallium flux, FluoZin2, secondary assay 2 | shares compounds with Cl transport mod | thallium flux FluoZin2 fluorescence; actives lie on both sides; F/F0 rise rate, 10–20 s post-thallium | normalized thallium flux at 10 µM | actives 23% (n = 3,700);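 active = thallium flux slope more than 3 SD above or below the plate's solvent-only control mean, mostly below; inconclusive = the two repeat wells disagreed; inactive = no significant shift from solvent-only controls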
HEK counter1: thallium flux modulation in parental HEK cells, confirmation, counter-screen for KCC2 modulator project, cell-based, counterscreen 1; thallium flux rate (normalised fluorescence) at 10 µM; HEK293 parental cells, thallium flux FluoZin2, ouabain; baseline-ratio fluorescence slope, 10–20 s after thallium; shares compounds with Cl transport mod; actives 46% (n = 3,700);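 active = thallium flux rate significantly above the same plate's solvent-only control wells, beyond their mean plus 3 SD; inconclusive = the two replicate wells gave conflicting results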
KCC2 retest ouab: KCC2 inhibitors and activators, ouabain retest, confirmation, HEK-KCC2 cells; actives 48% (n = 3,700); HEK293-KCC2, thallium flux FluoZin2 fluorescence; bidirectional: low = inhibitor, high = activator; raw Tl+ flux slope (below DMSO = inhibition, above = activation) at 10 µM; AID 1717, 2009; shares compounds with Cl transport mod;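 active = thallium flux slope beyond 3 SD from same-plate DMSO control mean in most replicates, usually higher, sometimes lower; inconclusive = repeat tests gave conflicting results; inactive = no significant difference from controls in most replicates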;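 note: slope of initial-normalized fluorescence between seconds 10 and 20 after thallium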
HEK counter2: native HEK Tl+ uptake effects, second counter-screen – HEK cells, counterscreen 2, counter-screen for KCC2 modulator project, confirmation; shares compounds with Cl transport mod; HEK293 parental, thallium flux FluoZin-2 fluorescence slope; thallium flux slope at 10 µM; actives 33% (n = 3,700);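 active = thallium flux slope above the same plate's solvent-control mean plus 3 SD in both duplicate wells; inconclusive = duplicate wells that disagreed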;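 note: run without ouabain in cells lacking the KCC2 cotransporter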
Hits are given with their value; i = inactive; ? = inconclusive; nt = not tested or not shown. This is a sample that favours compounds with a hit; in the whole collection about 4.1% have one here.

SMILES	KCNQ1 inh	KCNQ1 pot	Cl transport mod	KCNK3 inh	KCNK9 inh	hERG rescue	KCC2 sec1	KCC2 bumet counter	KCC2 secondary2	HEK counter1	KCC2 retest ouab	HEK counter2
Oc1ccccc1-c1nc(NCCN2CCOCC2)c2ccccc2n1	i	i	nt	i	i	i	nt	nt	nt	nt	nt	nt
Fc1cccc2sc(Nc3nc4c(F)cccc4s3)nc12	i	i	18	i	i	13.1	?	0.0355	i	0.0523	0.0339	?
CCOC(=O)c1ccc(C(=O)OCC)c(NC(=S)Nc2ccc([N+](=O)[O-])cc2OC)c1	i	i	10	i	i	i	0.013	0.031	i	0.024	0.033	0.014
CCOC(=O)C(CC)n1cnc2c(nnn2-c2ccc(OC)cc2)c1=O (stereo not drawn)	i	i	nt	i	i	i	nt	nt	nt	nt	nt	nt
O=C(COc1ccccc1Cl)N1CCc2ccccc21	i	i	nt	i	i	i	nt	nt	nt	nt	nt	nt
COC(=O)c1c(NC(=S)Nc2cc(OC)c(Cl)cc2OC)sc2c1CCCCC2	i	i	6.86	i	i	i	0.0152	0.0253	i	0.0111	i	?
O=C(COC(=O)CCc1c[nH]c2ccccc12)NCc1ccccc1	i	i	i	i	i	i	nt	nt	nt	nt	nt	nt
Cc1nn(-c2nc3ccccc3[nH]2)c(N)c1-c1ccccc1	i	i	2.6	i	i	i	i	0.012	i	0.011	?	0.014
COc1cccc(OCC(=O)NCC2CCCO2)c1 (stereo not drawn)	nt	nt	nt	i	nt	nt	nt	nt	nt	nt	nt	nt
Cc1ccc(C)c(Cn2nnc3c(=O)[nH]c(C(=O)NCc4ccco4)nc32)c1	i	i	-5.7	i	i	i	i	i	0.023	0.0062	0.014	?
COC(=O)COc1ccc(/C=C2\SC(=O)N(CC(=O)Nc3ccccc3F)C2=O)cc1	i	i	nt	i	i	i	nt	nt	nt	nt	nt	nt
Cc1nc(Nc2ccc3c(c2)OCCO3)c2oc3ccccc3c2n1	i	i	i	i	i	i	nt	nt	nt	nt	nt	nt
CCC1CCCCN1C(=S)Nc1cccc(S(=O)(=O)N(C)C)c1 (stereo not drawn)	i	i	i	i	i	i	nt	nt	nt	nt	nt	nt
